# Source: PubChem BioAssay (The Scripps Research Institute Molecular Screening Center)
# Shown are actives, neighbours in structure and some others; about 2.7% of the full set was active somewhere.
# pPAFAH FP inh – pPAFAH (human) enzyme inhibition; Q13093; recombinant pPAFAH, FP-rhodamine probe fluorescence polarization; inhibition, % at 3.39 µM; 330,000 compounds, 1.5% hits;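 active = inhibition above the mean inhibition across the screen plus 3 SD, cut at about 25% in these data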;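 note: inhibitors block binding of the rhodamine activity-based probe so polarization drops; 0% = enzyme with DMSO and 100% = wells lacking pPAFAH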
# Target sequence (Q13093 whole entry, looked up): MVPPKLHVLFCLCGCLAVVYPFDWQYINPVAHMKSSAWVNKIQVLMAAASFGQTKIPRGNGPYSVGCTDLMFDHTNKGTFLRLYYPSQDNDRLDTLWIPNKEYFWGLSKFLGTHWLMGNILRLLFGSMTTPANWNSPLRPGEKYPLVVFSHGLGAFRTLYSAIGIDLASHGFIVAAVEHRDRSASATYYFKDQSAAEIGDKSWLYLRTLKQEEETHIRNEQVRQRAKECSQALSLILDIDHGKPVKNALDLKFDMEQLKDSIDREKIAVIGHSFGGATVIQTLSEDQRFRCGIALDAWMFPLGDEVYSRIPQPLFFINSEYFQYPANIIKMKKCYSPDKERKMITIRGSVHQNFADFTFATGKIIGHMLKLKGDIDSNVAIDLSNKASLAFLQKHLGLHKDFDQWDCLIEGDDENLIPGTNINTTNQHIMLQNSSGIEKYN
# RBBP9 inhibitor – blocks human serine hydrolase RBBP9. recombinant RBBP9, FP-Rh probe fluorescence polarization. inhibition, % at 7.94 µM. 220,000 compounds, 0.2% hits. AID 1515;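 active = inhibition above the campaign mean of all tested compounds plus 3 SD, cut at about 14% in these data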;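 note: plate controls were DMSO wells with RBBP9 for no effect and wells lacking RBBP9 protein for full effect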
# Target sequence (O75884 whole entry, looked up): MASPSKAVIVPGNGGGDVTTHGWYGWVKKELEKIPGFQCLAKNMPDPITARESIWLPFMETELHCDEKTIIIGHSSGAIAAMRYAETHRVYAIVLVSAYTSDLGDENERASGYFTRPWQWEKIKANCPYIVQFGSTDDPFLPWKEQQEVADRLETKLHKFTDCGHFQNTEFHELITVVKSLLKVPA
#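 Measured by – fluorescence polarization · Test system – RBBP9 protein · Input – 2.5 µM RBBP9 dispensing solution, before mixing · Measure – percent inhibition from mP, scaled between DMSO and no-protein wells · Benchmarks – DMSO-treated enzyme wells and wells lacking RBBP9 · Times – preincubation 30 min plus labeling 45 min at 25 °C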
# PAFAH1B2 FP inh – PAFAH1B2 (human) inhibition | P68402 | 340,000 compounds, 1.2% hits | inhibition, % at 3.39 µM | recombinant PAFAH1B2, FP-rhodamine activity probe, fluorescence polarization;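 active = inhibition above the mean of all tested compounds plus 3 SD, cut at about 24% in these data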;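 note: 0% = enzyme with DMSO and 100% = wells lacking PAFAH1B2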
# PAFAH1B3 inh – PAFAH1B3 (human) inhibition; Q15102; recombinant PAFAH1B3, FP-rhodamine probe, fluorescence polarization; inhibition, % at 3.39 µM; 340,000 compounds, 0.28% hits;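 active = inhibition above the screen-wide average of all tested compounds plus 3 SD, cut at about 25% in these data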;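 note: 0% = enzyme with DMSO only and 100% = wells lacking PAFAH1B3 protein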
# PAFAH2 inh – inhibitors of human PAFAH2; Q99487; recombinant PAFAH2, FP-rhodamine activity probe, fluorescence polarization; inhibition, % at 3.39 µM; 340,000 compounds, 0.99% hits; AID 492956;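 active = inhibition above the mean over all tested compounds plus 3 SD, cut at about 30% in these data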;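 note: inhibitors block probe labeling of enzyme so polarization drops; 0% = enzyme with DMSO and 100% = wells lacking PAFAH2 protein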
# PAFAH2 FP conf – confirmation of human PAFAH2 inhibitors; shares compounds with PAFAH2 inh; recombinant PAFAH2, FP-rhodamine activity probe, fluorescence polarization; inhibition, % at 3.39 µM; 2,300 compounds, 65% hits; AID 493030;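 active = mean inhibition over three repeats above a set limit taken from the earlier primary screen, cut at about 30% in these data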;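 note: inhibitor blocks binding of rhodamine activity probe so polarization falls; 0% = enzyme with DMSO and 100% = wells lacking PAFAH2 protein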
# * = called active by the depositor; x = no result shown.
SMILES,pPAFAH FP inh,RBBP9 inhibitor,PAFAH1B2 FP inh,PAFAH1B3 inh,PAFAH2 inh,PAFAH2 FP conf
O=C(NN=C1CCCC1)c1ccc(Cl)cc1,-6,x,4,2,0,x
C/C=C/C(=O)OCC(=O)Nc1cccc(F)c1,3,-8,-2,5,78*,65*
CCn1c2ccccc2c2cc(NC(=O)c3coc(=O)c(Br)c3)ccc21,10,-4,x,x,x,x
O=C(c1cc(-c2cccc(Cl)c2)nc2ccccc12)N1CCN(c2ccccn2)CC1,5,x,-4,1,4,x
N#Cc1cccc(NC(=O)COC(=O)c2cccc(N3C(=O)c4ccccc4C3=O)c2)c1,10,-12,-13,-13,67*,79*
O=C(c1ccc2oc(Cc3ccc(Cl)cc3)nc2c1)N1CC[C@H](O)C1,6,x,7,4,71*,63*
CC(C)=NNc1nc(-c2ccccc2)cs1,7,-6,6,5,-3,x
NS(=O)(=O)c1ccc(CNC(=O)c2ccncc2)cc1,3,x,1,-7,2,x
O=C(COC(=O)/C=C/c1cccc(Br)c1)NC1CC1,4,x,3,-1,32*,24
COc1cc(/C=C/C(=O)OCC(=O)Nc2ccc(Cl)cn2)ccc1O,5,x,4,7,64*,66*
O=C(CCC(=O)N1CCCC1)Nc1ccc(Cl)c(Cl)c1,23,x,-6,3,54*,57*
COc1ccccc1NC(=O)CCCN1C(=O)C2CC=CCC2C1=O (stereo not given),-1,x,2,-2,-2,x
O=c1oc(-c2ccc([N+](=O)[O-])cc2)nc2ccc(O)cc12,5,7,7,11,85*,67*
CN1CCCN(S(=O)(=O)c2ccc(O)c(C(=O)O)c2)CC1,-2,x,2,4,-4,x
O=C(COC(=O)c1ccc[nH]c1=O)NC1CCCC1,2,-8,1,0,-2,x
COc1ccccc1NC(=O)COC(=O)c1cc2c(s1)CCC2,x,x,1,1,54*,38*
O=C(O)CN1C(=O)/C(=C\c2ccccc2OCc2ccc(Cl)cc2)SC1=S,18,x,20,5,30*,22
COc1ccc(C(=O)OCC(=O)c2c[nH]c3ccccc23)cc1OC,-2,x,4,0,47*,44*
O=C(Nc1ccc2c(c1)nc1n2CCN(Cc2ccccc2)C1)NC1CCCCC1,8,-9,3,-5,-5,x
CCn1c2ccccc2c2cc(NC(=O)COC(=O)c3ccccc3F)ccc21,15,-2,-1,6,2,x
COc1cc2nc(CN3CCOCC3)n(CC(=O)NCC(F)(F)F)c(=O)c2cc1OC,2,0,1,1,-5,x
COc1cc(/C=C/C(=O)OCC(=O)NCC2CCCO2)ccc1OCC#N (stereo not given),4,-10,4,2,43*,30*
COc1ccccc1NC(=O)COc1ccc(C(=O)OCC(=O)NC(C)(C)C)cc1OC,7,-8,1,5,81*,83*
COc1ccc(NC(=O)COC(=O)C2=COCCO2)cc1OC,3,-6,2,-2,8,x
Cc1ccc(C2C3C(=O)N(c4ccccc4)C(=O)C3N3CCCN23)cc1 (stereo not given),-1,0,4,4,1,x
SMILES,pPAFAH FP inh,RBBP9 inhibitor,PAFAH1B2 FP inh,PAFAH1B3 inh,PAFAH2 inh,PAFAH2 FP conf
CCOC(=O)C1CCCN(C(=O)CCn2nnnc2CN2CCOCC2)C1 (stereo not given),-10,x,0,10,7,x
COc1ccc(C(=O)NCCc2ccc(C(F)(F)F)cc2)cc1S(=O)(=O)N1CCOCC1,4,x,12,-3,11,x
O=C(Nc1nc(-c2ccccc2)cs1)NC1CCCCC1,0,-12,6,4,30*,1
O=C(COC(=O)c1cccc(S(=O)(=O)N2CCOCC2)c1)Nc1ccc2c(c1)OCO2,12,-1,2,6,66*,38*
COc1ccc(NC(=O)CN(C)C(=O)c2ccc3[nH]c4c(c3c2)CC(C)CC4)cc1 (stereo not given),1,x,18,-3,13,x
CN1CCC(OC(=O)c2cccc(Cl)c2)CC1,1,-5,-4,7,3,x
NS(=O)(=O)c1ccc(O)c(NC(=O)c2ccc([N+](=O)[O-])cc2)c1,6,-4,-3,4,31*,29
O=C(COC(=O)/C=C/c1ccco1)Nc1ccccc1,10,-10,3,8,85*,83*
Cc1cc2ncc(S(=O)(=O)c3ccccc3)c(N)n2n1,-5,-2,4,8,1,x
COc1ccccc1NC1=C(NC(C)=O)C(=O)c2ccccc2C1=O,x,-8,-3,1,2,x
CN(Cc1nc(-c2cccs2)no1)CC(O)c1ccccc1 (stereo not given),6,0,4,3,-1,x
Cc1ccc(F)cc1NC(=O)COC(=O)c1ccc2ncsc2c1,-3,x,-8,8,49*,54*
Clc1ccccc1Cc1noc(CN2CCN(Cc3ccccn3)CC2)n1,8,-4,11,7,33*,9
O=C(COC(=O)C12CC3CC(CC(C3)C1)C2)NC12CC3CC(CC(C3)C1)C2,23,-10,14,1,90*,86*
COc1ccc(NC(=S)Nc2ccccc2)c(OC)c1,-1,3,0,1,164*,-1
O=c1cc(-c2ccccc2)[nH]n1-c1nc2ccccc2s1,15,-3,3,17,42*,47*
COc1cc(/C=C/C(=O)OCC(=O)N2CCCc3ccccc32)ccc1O,5,x,2,6,51*,41*
O=C(COC(=O)c1cccc(S(=O)(=O)N2CCCCC2)c1)NC1CCCCC1,6,x,2,11,77*,76*
Cc1sc2ncn(CC(=O)NCc3ccco3)c(=O)c2c1-c1ccc(F)cc1,17,-8,-3,1,-2,x
O=C(ON=C1CCSCC1)c1ccccc1,8,-7,1,5,78*,76*
CCCNS(=O)(=O)c1cc2c(cc1Br)CCN2C(=O)CC,x,x,6,8,1,x
Cc1ccc(NC(=O)COC(=O)/C=C/c2cccs2)c(C)c1,7,5,2,12,56*,42*
N/C(=N\OC(=O)c1cccs1)c1cccc(Br)c1,9,-5,6,-2,47*,42*
CCN(CC)C(=O)COC(=O)c1cc(-c2ccco2)nc2ccccc12,x,-6,3,8,17,x
Cc1cc(C)n(-c2ccc(C(=O)Nc3cc(S(=O)(=O)N(C)C)ccc3Cl)cc2)n1,-1,3,1,4,3,x
COc1ccccc1N1CCN(C(=O)CN2C(=O)c3ccccc3S2(=O)=O)CC1,1,-8,1,3,2,x
C=CCSC1=N/C(=C\c2ccc3c(c2)OCO3)C(=O)S1,9,-8,-2,10,32*,31*
